Assay results: ChEMBL document CHEMBL1129298, “Nonpeptide angiotensin II receptor antagonists: synthesis, biological activities, and structure-activity relationships of imidazole-5-carboxylic acids bearing alkyl, alkenyl, and hydroxyalkyl substituents at the 4-position and their related compounds” (J Med Chem, 1996)

Tests used:
[1] = target: Angiotensin II receptor (Rattus norvegicus) (UniProt P29089+P25095+P35351); assay: In vivo inhibitory activity against angiotensin II induced pressor response in anesthetized normotensive rats; format: functional, organism-based
Outline: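 Male Wistar-Imamichi rats (300–400 g) under inactin (100 mg/kg ip), with femoral arterial and venous cannulae. AII 50 ng/kg iv every 10 min until responses were constant. Compound in DMSO was then given iv and AII re-injected 2 min later.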

[2] = target: T1, Type-1 angiotensin II receptor (Bos taurus, UniProt P25104); assay: In vitro for inhibition of [125I]-angiotensin II (0.1 nM) binding to angiotensin II receptor type 1 in membrane fractions of bovine adrenal cortex; format: tissue-based
T1 sequence (P25104 whole entry): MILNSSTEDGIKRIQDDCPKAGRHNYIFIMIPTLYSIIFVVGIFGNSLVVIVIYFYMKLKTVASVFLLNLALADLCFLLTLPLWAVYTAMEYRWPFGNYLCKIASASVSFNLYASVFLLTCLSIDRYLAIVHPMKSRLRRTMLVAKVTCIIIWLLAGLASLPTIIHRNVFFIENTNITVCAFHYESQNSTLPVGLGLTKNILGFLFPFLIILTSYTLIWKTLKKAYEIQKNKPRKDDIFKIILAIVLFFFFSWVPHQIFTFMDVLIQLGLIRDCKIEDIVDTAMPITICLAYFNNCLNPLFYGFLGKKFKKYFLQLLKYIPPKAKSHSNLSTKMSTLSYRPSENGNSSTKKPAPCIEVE

Rattus norvegicus [3] = assay: Inhibitory activity against AII-Induced Pressor response at 1 mg/Kg at 1 hr; format: functional
Outline: (§1)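 Male Wistar-Imamichi rats (300–400 g) cannulated under pentobarbital (50 mg/kg ip), fasted 24 h, tested conscious the next day. AII 50 ng/kg iv was repeated until constant, then compound in 50% aqueous DMF given orally. AII was repeated over 8 h, and mean blood pressure response inhibition (%) was recorded at 1, 3, 6 h. n = 3–5.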

Rattus norvegicus [4] = assay: Inhibitory activity against AII-Induced Pressor response at 1 mg/Kg at 3 hour; format: functional; outline: as §1
Rattus norvegicus [5] = assay: Inhibitory activity against AII-Induced Pressor response at 1 mg/Kg at 6 hour; format: functional; outline: as §1
Rattus norvegicus [6] = assay: Inhibitory activity against AII-Induced Pressor response at 1 mg/kg at 1 hr; format: functional; outline: as §1
Rattus norvegicus [7] = assay: Inhibitory activity against AII-Induced Pressor response at 1 mg/kg at 3 hour; format: functional; conditions: Rattus norvegicus, 3 h; outline: as §1
Rattus norvegicus [8] = assay: Inhibitory activity against AII-Induced Pressor response at 1 mg/kg at 6 hour; format: functional; conditions: Rattus norvegicus, 6 h, dose 1 mg/kg; outline: as §1
Rattus norvegicus [9] = assay: Inhibitory activity against AII-Induced Pressor response at 3 mg/Kg at 6 hour; format: functional; outline: as §1
Rattus norvegicus [10] = assay: Inhibitory activity against AII-Induced Pressor response at 3 mg/Kg at 3 hour; format: functional; outline: as §1
Rattus norvegicus [11] = assay: Inhibitory activity against AII-Induced Pressor response at 10 mg/Kg at 6 hour; format: functional; outline: as §1
Rattus norvegicus [12] = assay: Inhibitory activity against AII-Induced Pressor response at 3 mg/Kg at 1 hr; format: functional; outline: as §1
Rattus norvegicus [13] = assay: Inhibitory activity against AII-Induced Pressor response at 10 mg/Kg at 1 hr; format: functional; outline: as §1
Rattus norvegicus [14] = assay: Inhibitory activity against AII-Induced Pressor response at 10 mg/Kg at 3 hour; format: functional; outline: as §1

Compound | ID50 [1] [mg/kg] | IC50 [2] [µM] | further results
C=C(C)c1nc(CCC)n(Cc2ccc(-c3ccccc3C(=O)O)cc2)c1C(=O)O | 0.37 | 0.27 | –
CCCc1nc(C(O)(CC)CC)c(C(=O)O)n1Cc1ccc(-c2ccccc2C(=O)O)cc1 | 0.11 | 0.11 | –
CCCc1nc(C(C)(C)O)c(C(=O)OCC)n1Cc1ccc(-c2ccccc2-c2nn[nH]n2)cc1 | 0.32 | – | inhibition in vivo at 1 mg/kg (Rattus norvegicus [3]): 70%; inhibition in vivo at 1 mg/kg (Rattus norvegicus [4]): 72%; inhibition in vivo at 1 mg/kg (Rattus norvegicus [5]): 76%
CCc1nc(C(C)(C)O)c(C(=O)O)n1Cc1ccc(-c2ccccc2-c2nnn[nH]2)cc1 | – | 0.0053 | –
CCCc1nc(C(C)(C)O)c(C(=O)O)n1Cc1ccc(-c2ccccc2C(=O)OCOC(=O)C(C)(C)C)cc1 | – | – | inhibition in vivo at 1 mg/kg (Rattus norvegicus [6]): 20%; inhibition in vivo at 1 mg/kg (Rattus norvegicus [7]): 35%; inhibition in vivo at 1 mg/kg (Rattus norvegicus [8]): 40%
CCCc1nc(C(C)O)c(C(=O)O)n1Cc1ccc(-c2ccccc2-c2nnn[nH]2)cc1 (centres undefined) | – | 0.0049 | –
CCCCc1nc(Cl)c(CO)n1Cc1ccc(-c2ccccc2-c2nnn[nH]2)cc1 [LOSARTAN] | 0.3 | – | inhibition in vivo at 1 mg/kg (Rattus norvegicus [3]): 12%; inhibition in vivo at 3 mg/kg (Rattus norvegicus [9]): 65%; inhibition in vivo at 3 mg/kg (Rattus norvegicus [10]): 35%; inhibition in vivo at 1 mg/kg (Rattus norvegicus [4]): 12%; inhibition in vivo at 10 mg/kg (Rattus norvegicus [11]): 85%; inhibition in vivo at 3 mg/kg (Rattus norvegicus [12]): 38%; inhibition in vivo at 10 mg/kg (Rattus norvegicus [13]): 69%; inhibition in vivo at 1 mg/kg (Rattus norvegicus [5]): 32%; inhibition in vivo at 10 mg/kg (Rattus norvegicus [14]): 77%
CCCc1nc(C(C)(O)CC)c(C(=O)O)n1Cc1ccc(-c2ccccc2C(=O)O)cc1 (centres undefined) | 0.074 | 0.051 | –
CCCc1nc(C(C)(C)O)c(C(=O)OCOC(=O)OC(C)C)n1Cc1ccc(-c2ccccc2C(=O)O)cc1 | – | – | inhibition in vivo at 1 mg/kg (Rattus norvegicus [6]): 71%; inhibition in vivo at 1 mg/kg (Rattus norvegicus [7]): 71%; inhibition in vivo at 1 mg/kg (Rattus norvegicus [8]): 71%
CCCc1nc(C(C)(C)O)c(C(=O)OCC)n1Cc1ccc(-c2ccccc2-c2nnn[nH]2)cc1 | – | 0.2 | –
CCCc1nc(C(C)C)c(C(=O)O)n1Cc1ccc(-c2ccccc2-c2nnn[nH]2)cc1 | – | 0.046 | –
CCCc1nc(C(C)(C)O)c(C(=O)O)n1Cc1ccc(-c2ccccc2C(=O)O)cc1 | 0.056 | 0.028 | inhibition in vivo at 1 mg/kg (Rattus norvegicus [6]): 50%; inhibition in vivo at 3 mg/kg (Rattus norvegicus [9]): 48%; inhibition in vivo at 3 mg/kg (Rattus norvegicus [10]): 67%; inhibition in vivo at 10 mg/kg (Rattus norvegicus [11]): 56%; inhibition in vivo at 3 mg/kg (Rattus norvegicus [12]): 78%; inhibition in vivo at 10 mg/kg (Rattus norvegicus [13]): 88%; inhibition in vivo at 1 mg/kg (Rattus norvegicus [7]): 42%; inhibition in vivo at 1 mg/kg (Rattus norvegicus [8]): 12%; inhibition in vivo at 10 mg/kg (Rattus norvegicus [14]): 70%
CCCc1nc(C(C)O)c(C(=O)O)n1Cc1ccc(-c2ccccc2C(=O)O)cc1 (centres undefined) | 0.062 | 0.028 | –
CCCc1nc(C(=O)O)cn1Cc1ccc(-c2ccccc2-c2nn[nH]n2)cc1 | 2.4 | – | –
CCCCc1nc(C(C)(C)O)c(C(=O)O)n1Cc1ccc(-c2ccccc2C(=O)O)cc1 | 0.066 | 0.03 | –
CCCc1nc(C(=O)O)cn1Cc1ccc(-c2ccccc2C(=O)O)cc1 | 8.2 | 45 | –
CCCc1nc(C(C)(C)O)c(C(=O)OCc2oc(=O)oc2C)n1Cc1ccc(-c2ccccc2C(=O)O)cc1 | – | – | inhibition in vivo at 1 mg/kg (Rattus norvegicus [6]): 72%; inhibition in vivo at 1 mg/kg (Rattus norvegicus [7]): 70%; inhibition in vivo at 1 mg/kg (Rattus norvegicus [8]): 70%
CCCc1nc(CC)c(C(=O)O)n1Cc1ccc(-c2ccccc2C(=O)O)cc1 | 0.27 | 0.1 | –
CCCc1nc(C)c(C(=O)O)n1Cc1ccc(-c2ccccc2-c2nn[nH]n2)cc1 | 0.028 | 0.011 | –
CCCc1nc(C(C)(C)O)c(C(=O)OC2OC(=O)c3ccccc32)n1Cc1ccc(-c2ccccc2C(=O)O)cc1 (centres undefined) | – | – | inhibition in vivo at 1 mg/kg (Rattus norvegicus [6]): 73%; inhibition in vivo at 1 mg/kg (Rattus norvegicus [7]): 77%; inhibition in vivo at 1 mg/kg (Rattus norvegicus [8]): 74%
CCc1nc(C(C)(C)O)c(C(=O)O)n1Cc1ccc(-c2ccccc2-c2nn[nH]n2)cc1 | 0.019 | – | –
CCCCc1nc(Cl)c(CO)n1Cc1ccc(-c2ccccc2C(=O)O)cc1 | 2.3 | – | –
CCCc1nc(C(=O)O)c(CO)n1Cc1ccc(-c2ccccc2C(=O)O)cc1 | 8.8 | – | –

Compound | ID50 [1] [mg/kg] | IC50 [2] [µM] | further results
CCCc1nc(C(C)C)c(C(=O)O)n1Cc1ccc(-c2ccccc2C(=O)O)cc1 | 0.14 | – | –
CCCc1nc(C(C)C)c(C(=O)O)n1Cc1ccc(-c2ccccc2-c2nn[nH]n2)cc1 | 0.014 | – | –
C=C(C)c1nc(CCC)n(Cc2ccc(-c3ccccc3-c3nn[nH]n3)cc2)c1C(=O)O | 0.012 | – | –
CCCCc1nc(Cl)c(C(=O)O)n1Cc1ccc(-c2ccccc2-c2nn[nH]n2)cc1 [CARBOXYLIC ACID METABOLITE] | 0.1 | – | inhibition in vivo at 1 mg/kg (Rattus norvegicus [3]): 74%; inhibition in vivo at 3 mg/kg (Rattus norvegicus [9]): 81%; inhibition in vivo at 3 mg/kg (Rattus norvegicus [10]): 81%; inhibition in vivo at 1 mg/kg (Rattus norvegicus [4]): 72%; inhibition in vivo at 10 mg/kg (Rattus norvegicus [11]): 89%; inhibition in vivo at 3 mg/kg (Rattus norvegicus [12]): 81%; inhibition in vivo at 10 mg/kg (Rattus norvegicus [13]): 89%; inhibition in vivo at 1 mg/kg (Rattus norvegicus [5]): 70%; inhibition in vivo at 10 mg/kg (Rattus norvegicus [14]): 93%
CCCc1nc(CC)c(C(=O)O)n1Cc1ccc(-c2ccccc2-c2nnn[nH]2)cc1 | – | 0.012 | –
CCCc1nc(C(=O)O)c(C(=O)O)n1Cc1ccc(-c2ccccc2-c2nn[nH]n2)cc1 | 0.031 | – | –
CCCCc1nc(Cl)c(C(=O)O)n1Cc1ccc(-c2ccccc2C(=O)O)cc1 | 0.21 | – | –
CCCc1ncc(C(=O)O)n1Cc1ccc(-c2ccccc2-c2nn[nH]n2)cc1 | 0.018 | 0.0091 | –
C=C(C)c1nc(CCC)n(Cc2ccc(-c3ccccc3-c3nnn[nH]3)cc2)c1C(=O)O | – | 0.05 | –
CCCc1nc(C(=O)O)c(C(=O)O)n1Cc1ccc(-c2ccccc2C(=O)O)cc1 | 0.67 | – | –
CCCc1nc(CO)c(CO)n1Cc1ccc(-c2ccccc2C(=O)O)cc1 | 2.1 | – | –
CCc1nc(C(C)(C)O)c(C(=O)O)n1Cc1ccc(-c2ccccc2C(=O)O)cc1 | 0.3 | 0.037 | –
CCCc1nc(CO)c(C(=O)O)n1Cc1ccc(-c2ccccc2-c2nnn[nH]2)cc1 | – | 0.0069 | –
CCCCc1nc(C(C)(C)O)c(C(=O)O)n1Cc1ccc(-c2ccccc2-c2nn[nH]n2)cc1 | 0.017 | – | –
CCCc1ncc(C(=O)O)n1Cc1ccc(-c2ccccc2C(=O)O)cc1 | 0.22 | 0.06 | –
CCCc1nc(CC)c(C(=O)O)n1Cc1ccc(-c2ccccc2-c2nn[nH]n2)cc1 | 0.019 | – | –
CCCc1nc(C)c(C(=O)O)n1Cc1ccc(-c2ccccc2C(=O)O)cc1 | 0.096 | 0.11 | –
CCCc1nc(CO)c(C(=O)OCC)n1Cc1ccc(-c2ccccc2C(=O)O)cc1 | 1.5 | – | –
CCCc1nc(C(=O)O)c(CO)n1Cc1ccc(-c2ccccc2-c2nn[nH]n2)cc1 | 1.7 | 4.6 | –
CCCc1nc(CO)c(C(=O)O)n1Cc1ccc(-c2ccccc2C(=O)O)cc1 | 0.069 | – | –
CCCCc1nc(C(C)(C)O)c(C(=O)O)n1Cc1ccc(-c2ccccc2-c2nnn[nH]2)cc1 | – | 0.0095 | –
CCCc1nc(C(C)(C)O)c(C(=O)OCC)n1Cc1ccc(-c2ccccc2C(=O)O)cc1 | 1.2 | 0.6 | inhibition in vivo at 3 mg/kg (Rattus norvegicus [9]): 25%; inhibition in vivo at 3 mg/kg (Rattus norvegicus [10]): 28%; inhibition in vivo at 10 mg/kg (Rattus norvegicus [11]): 75%; inhibition in vivo at 3 mg/kg (Rattus norvegicus [12]): 26%; inhibition in vivo at 10 mg/kg (Rattus norvegicus [13]): 40%; inhibition in vivo at 10 mg/kg (Rattus norvegicus [14]): 70%
